Bioassay records as filed in PubChem.
Beta apoptosis: inhibitors of cytokine-induced beta cell apoptosis, primary screen, luminescence | protection from apoptosis, % (test concentration not listed) | INS-1E cytokine-induced death, ATP luminescence, 48 h; percent of positive-control rescue, neutral wells zero | hit rate 0.8% among 300,000 | AID 435005, 2010;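 active = Every replicate reaches about 75%, or at least half do and their mean reaches it too, limit read from the data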;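 note: 0% = cytokine-treated negative control wells and 100% = positive control rescue; higher means more ATP so stronger rescue from cytokine killing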
SKKanGAS inh: S. pyogenes SKKanGAS growth inhibitors in kanamycin, primary screen, streptokinase expression inhibitor project, SKKanGAS strain, BacTiter-Glo luminescence. 6 h. inhibition, % at 7.5 µM. hit rate 1.3% among 300,000;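 active = mean replicate score, as percent of positive control median, at least 50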;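 note: strain carries kanamycin resistance gene driven by streptokinase promoter and grows in 40 µg/ml kanamycin; loss of luminescence reflects streptokinase promoter inhibition or plain growth inhibition; 0% = median of DMSO wells and 100% = positive control at its reference dose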
T cruzi repl: inhibitors of intracellular T. cruzi growth, primary screen, luminescence, NIH3T3 host cells | inhibition, % (test concentration not listed) | hit rate 1.4% among 300,000 | T. cruzi beta-gal in NIH3T3, 90 h;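 active = mean inhibition across valid replicates above about 55%, limit read from the data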;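 note: signal also drops with host cell toxicity which is not excluded here; 0% = plate median of DMSO wells and 100% = zero luminescence signal; higher percent means less beta-gal luminescence so fewer parasites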
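System: NIH/3T3 fibroblasts plus reporter T. cruzi. Medium: DMEM plus 2% FBS. Probe or stimulus: 5000 reporter trypomastigotes per well. Compound: single 50 nL compound addition per well in DMSO. Incubation: co-culture of at least 90 h after 3 h attachment. Detection: GalScreen β-gal luminescence, detergent lysis, 60 min. Evaluation: parasite load inhibition, %.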
Calb FLC: C. albicans growth inhibition with fluconazole, primary screen, CaCi-2 strain, Alamar Blue fluorescence. C. albicans CaCi-2 (fluconazole-resistant clinical isolate) + fluconazole, 48 h. growth inhibition, % (concentration not given with the values). AID 1979, 2009. hit rate 0.57% among 300,000;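 active = growth inhibition above about 58% in most replicates, limit read from the data, passing the limit was not always enough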;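 note: all wells also contain fluconazole at 8 µg/ml as a sub-toxic cotreatment; 0% = median of DMSO wells and 100% = median of geldanamycin control wells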
Mdm2-MdmX inh: inhibitors of human Mdm2-MdmX association, primary screen, cell-based, luminescence, split luciferase, SaOS-2, uHTS; Protein Mdm4 (Homo sapiens) + E3 ubiquitin-protein ligase Mdm2 (Homo sapiens), …; SaOS-2 split-luciferase Mdm2/MdmX complementation; inhibition, % at 8 µM; hit rate 3% among 330,000; AID 485346, 2010;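 active = inhibition of at least 50% at 8 µM in the primary screen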
Target sequence (O15151 whole entry, looked up): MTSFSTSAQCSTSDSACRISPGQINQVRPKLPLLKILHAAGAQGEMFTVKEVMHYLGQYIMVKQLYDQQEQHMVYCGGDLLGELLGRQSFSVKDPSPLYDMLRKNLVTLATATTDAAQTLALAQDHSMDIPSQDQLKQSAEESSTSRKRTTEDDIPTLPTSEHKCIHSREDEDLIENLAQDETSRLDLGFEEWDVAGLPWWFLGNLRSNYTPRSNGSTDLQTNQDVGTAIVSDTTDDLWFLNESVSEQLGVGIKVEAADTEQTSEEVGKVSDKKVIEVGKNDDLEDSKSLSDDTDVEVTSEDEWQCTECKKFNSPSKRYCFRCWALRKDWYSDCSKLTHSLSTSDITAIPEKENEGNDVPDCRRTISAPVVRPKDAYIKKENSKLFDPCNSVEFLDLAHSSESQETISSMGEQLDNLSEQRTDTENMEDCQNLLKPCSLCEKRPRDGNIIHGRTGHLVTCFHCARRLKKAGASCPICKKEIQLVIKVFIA
Target sequence (Q00987 whole entry, looked up): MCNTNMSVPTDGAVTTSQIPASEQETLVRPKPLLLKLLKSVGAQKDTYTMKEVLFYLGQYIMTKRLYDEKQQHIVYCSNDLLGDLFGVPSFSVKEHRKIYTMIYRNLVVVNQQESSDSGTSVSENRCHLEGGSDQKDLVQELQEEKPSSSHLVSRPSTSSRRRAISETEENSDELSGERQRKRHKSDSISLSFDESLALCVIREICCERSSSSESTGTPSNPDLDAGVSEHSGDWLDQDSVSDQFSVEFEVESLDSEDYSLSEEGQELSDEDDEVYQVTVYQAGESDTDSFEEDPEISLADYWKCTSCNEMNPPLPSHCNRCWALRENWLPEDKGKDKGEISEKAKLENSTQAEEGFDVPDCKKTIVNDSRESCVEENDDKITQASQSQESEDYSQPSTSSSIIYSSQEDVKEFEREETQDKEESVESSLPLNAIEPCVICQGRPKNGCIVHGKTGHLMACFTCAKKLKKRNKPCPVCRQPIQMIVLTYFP
CSC inhib: cancer stem cell viability inhibitors, primary screen, luminescence | cancer stem cell-like cells viability | inhibition, % at 7.5 µM | hit rate 1.1% among 300,000; in the data active = inhibition above about 75%; tested in HMLE shEcad cells
Mdm2-MdmX conf: Mdm2-MdmX complex disruptors, retested hits, confirmation, luminescence, single concentration; shares compounds with Mdm2-MdmX inh; inhibition, % at 8 µM; AID 489028, 2010; hit rate 55% among 10,000; Mdm2-MdmX binding, luminescent assay; in the data active = inhibition above about 40%
Full FLuc ctr: full-length luciferase signal inhibition, confirmation, counter-screen for Mdm2/MdmX interaction inhibitor project, cell-based, single concentration, SaOS-2; shares compounds with Mdm2-MdmX inh; SaOS-2 full-length luciferase counterscreen, luminescence; inhibition, % at 8 µM; hit rate 77% among 6,200; AID 504607, 2011;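 active = mean inhibition at 8 µM reaching about 37%, which flags the compound as non-specific, limit read from the data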;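 note: p53-null SaOS-2 cells with luciferase driven by a doxycycline-inducible promoter; compound on cells about two nights before reading with doxycycline added after day one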
Starred values were filed as active, the others as inactive; ? = inconclusive; . = not tested or not shown. Rows were chosen to be rich in hits. Some 5.7% of all compounds tested hit in one or more screens of this group.

SMILES | Beta apoptosis | SKKanGAS inh | T cruzi repl | Calb FLC | Mdm2-MdmX inh | CSC inhib | Mdm2-MdmX conf | others
COc1ccccc1C(=O)COC(=O)CN1C(=O)NC2(CCCC2)C1=O | -1 | 1 | -8 | -3 | 24 | -10 | .
CN(C)c1ccc(C(=O)N/N=C/c2ccccn2)cc1 | 2 | -6 | -1 | -5 | -17 | 3 | .
O=C(Nc1ccc2c(c1)OCO2)C1CC(=O)N(c2ccccc2)C1 (stereo not drawn) | -10 | -2 | 6 | -1 | 14 | -5 | .
Cc1ccc(NC(=O)CCNC(=O)c2ccccc2Cl)cc1S(=O)(=O)N1CCOCC1 | . | . | . | . | 18 | . | .
COc1ccc(-c2cc(=O)oc3cc(O)ccc23)cc1 | -11 | 9 | -14 | 7 | 63* | 9 | 46* | Full FLuc ctr=40*
COc1ccccc1-c1c(C)nn2c(N)c(-c3ccccc3)cnc12 | 27 | 5 | 7 | -5 | 10 | 12 | .
CC(C)c1nnc(NC(=O)c2nc(S(=O)(=O)Cc3ccccc3F)ncc2Cl)s1 | -27 | 5 | -24 | 1 | 97* | 102* | 46* | Full FLuc ctr=5
CC(C)C[C@H](NC(=O)c1[nH]cnc1C(=O)Nc1ccccc1)C(=O)OC(C)(C)C | 36 | 63* | 23 | 22 | 57* | -15 | 15
COc1ccc(C(=O)NNC(=O)C23CC4CC(CC(C4)C2)C3)cc1OC | -1 | . | . | . | -23 | -9 | .
CC(C)C[C@H](NC(=O)c1nc[nH]c1C(=O)N[C@@H](CCCCN)C(=O)OC(C)(C)C)C(=O)OC(C)(C)C | 3 | . | . | . | 30 | -9 | .
Cc1sc(NC(=O)c2ccccc2)c(C(=O)NCCN(C)C)c1C | 10 | 5 | 43 | -4 | 11 | -2 | .
Cn1c(=O)c(C(=O)CCl)c(N)n(Cc2ccccc2)c1=O | 1 | 0 | -18 | 4 | 58* | 20 | 46* | Full FLuc ctr=86*
Oc1c(C(c2cccs2)N2CCN(c3ccccc3)CC2)ccc2cccnc12 (stereo not drawn) | 109* | . | . | . | 51* | 88* | 82* | Full FLuc ctr=23
O=C(NCCCN1CCCC1)c1ccc(CS(=O)(=O)c2c(Cl)cccc2Cl)o1 | 2 | -6 | 12 | -1 | 1 | -4 | .
N/C(=N\OC(=O)c1cc(Cl)ccc1Cl)c1ccncc1 | -9 | 8 | 28 | -4 | -72 | . | .
O=C1C=CC(=C(c2ccc(O)cc2)c2ccc(O)cc2)C=C1 | -5 | . | . | . | 91* | . | 70* | Full FLuc ctr=45*
O=C(Nc1ccc(Cl)c(Cl)c1)Nc1ccc(Br)cc1F | . | 27 | 53 | -3 | 95* | 92* | 93* | Full FLuc ctr=35
O=C(/C=C/c1ccco1)NC(=S)Nc1nc(-c2ccc(Cl)cc2)cs1 | -2 | 2 | -5 | -3 | 61* | . | 54* | Full FLuc ctr=67*
COC(=O)C1=C(C)N(Cc2ccccc2)C(=NCc2ccc(OC)cc2)N[C@H]1c1cccc(F)c1 | 4 | 15 | 26 | 11 | 87* | 14 | 47* | Full FLuc ctr=57*
COc1ccc(COc2cc(-c3cccc(OC)c3)nc3ccc(N)cc23)cc1 | 36 | 38 | 20 | -2 | 60* | 46 | 51* | Full FLuc ctr=120*
Cc1nn(-c2ccc(Cl)cc2)c(=O)c2ccccc12 | -1 | 4 | -4 | 30 | -37 | 14 | .
COc1ccc(C(=O)Nn2c(SCC(=O)N3CCC(C)CC3)nc3ccccc3c2=O)cc1 | 16 | 14 | 0 | ? | 59* | 11 | 48* | Full FLuc ctr=142*
